The Kd is the concentration at which binding is half-saturated. Broadly, the inhibition is how much of the control response was suppressed. The IC50 is the point on the concentration scale where inhibition reaches its midpoint.

Calls of active or inactive are those of the source. No cut-off for these calls is given here.

The target of assay [1] is microRNA 21. Briefly: Binding affinity to biotinylated pre-miRNA-21 (unknown origin) by SPR analysis. It counts as nucleic-acid assay. For orientation: In SPR one partner is held on a chip, and binding of the other changes the refractive index at the surface.
Assay [2] concerns microRNA 21. Put plainly: Inhibition of Dicer mediated 5'-biotinylated PEG linked pre-miRNA-21 (unknown origin) maturation. It counts as nucleic-acid assay.
A short description of assay [3]: Inhibition of biotinylated pre-let-7d microRNA (unknown origin) maturation preincubated for 15 mins followed by Pre-let-7d addition and measured after 5 hrs by cat-ELCCA. The method in brief: (§1)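 Dose-response cat-ELCCA in which Dicer is in excess over the biotinylated pre-miRNA substrate to ensure adequate signal-to-background. IC50 values are derived from the inhibition curves and reported as 95% confidence intervals.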

For assay [4], the target named is microRNA 21. Briefly: Inhibition of Dicer mediated biotinylated pre-miRNA-21 (unknown origin) maturation preincubated for 15 mins followed by pre-miRNA-21 addition and measured after 5 hrs by cat-ELCCA. It counts as nucleic-acid assay. The method, boiled down:
as §1

Assay [5] concerns microRNA 21. Put plainly: Inhibition of Dicer mediated biotinylated pre-miRNA-21 (unknown origin) maturation at 1 mM measured after 15 mins by cat-ELCCA relative to control. It counts as nucleic-acid assay. The method in brief: (§2)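 Single-point cat-ELCCA screen at 1.0 mM compound. Recombinant Dicer is used in excess over the pre-miRNA substrate to give enough signal-to-background. The read-out is percent inhibition of processing.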

For assay [6], the system named is microRNA 21. Put plainly: […] miR-21 RNA in human HeLA cells transfected with pmirGLO empty vector incubated for 48 hrs by Dual-Glo luciferase assay. It counts as cell-based.
Assay [7] relates to microRNA 21. Put plainly: […] miR-21 RNA in human HeLA cells transfected with pmir21 vector incubated for 48 hrs by Dual-Glo luciferase assay. It counts as cell-based.
A further assay has as its system Escherichia coli. Briefly: Inhibition of Escherichia coli RNase 3 dsRBD assessed as inhibition of pre-miRNA-21 maturation incubated for 0.5 to 1 hr.
Assay [8] concerns microRNA 21. Briefly: Inhibition of Dicer mediated biotinylated pre-miRNA-21 (unknown origin) maturation in presence of 1 to 3 mM MgCl2 preincubated for 15 mins followed by pre-miRNA-21 addition and measured after 5 hrs by cat-ELCCA. It counts as nucleic-acid assay.
Assay [9] can be described thus: Binding affinity to biotinylated pre-let-7d microRNA (unknown origin) by SPR analysis.
In assay [10] the test system is microRNA 21. Briefly: Inhibition of Dicer mediated biotinylated pre-miRNA-21 (unknown origin) maturation in presence of 1;1 ratio of CaCl2 and MgCl2 preincubated for 15 mins followed by pre-miRNA-21 addition and measured after 5 hrs by cat-ELCCA. It counts as nucleic-acid assay.
Assay [11] can be described thus: Inhibition of biotinylated pre-let-7d (unknown origin) maturation at 1 mM preincubated for 15 mins followed by Pre-let-7d addition and measured after 5 hrs by cat-ELCCA. The method, boiled down:
as §2

As to `CN1CCN(c2ccc3nc(-c4ccc5nc(-c6ccc(O)cc6)[nH]c5c4)[nH]c3c2)CC1`, the Kd at microRNA 21 [1] (read-out: Kd) lay in the range of 0.1 to 0.7 µM.
As for `CC(=O)Oc1cccc2c1C(=O)C1=C(O)[C@]3(OC(C)=O)C(=O)C(C(N)=O)=C(O)[C@@H](N(C)C)[C@@H]3[C@@H](OC(C)=O)[C@@H]1[C@]2(C)OC(C)=O`, the inhibition result in the assay on microRNA 21 [2] was “Active”.
Regarding `Nc1ccc(-c2nc3cc(-c4nc5ccccc5o4)ccc3[nH]2)cc1`, the IC50 result in assay [3] was “Not Active”; against microRNA 21 [4], 229 µM.
As for `CN(C)[C@@H]1C(O)=C(C(N)=O)C(=O)[C@@]2(O)C(O)=C3C(=O)c4c(O)cccc4[C@@](C)(O)[C@H]3[C@H](O)[C@@H]12` [OXYTETRACYCLINE], the IC50 in assay [3] (read-out: IC50) was 431 to 1020 µM; on microRNA 21 [4] it was 200 to 918 µM. Further, in the assay on microRNA 21 [5], the inhibition lay in the range of 40 to 100%.
With `O=c1oc2c(-c3cccc(Cl)c3)cc(O)cc2s1`, the IC50 entry in [3] was “Not Active”; against microRNA 21 [4], 645 µM.
As to `CN(C)c1cc(NC(=O)CNC(C)(C)C)c(O)c2c1C[C@H]1C[C@H]3[C@H](N(C)C)C(O)=C(C(N)=O)C(=O)[C@@]3(O)C(O)=C1C2=O`, the inhibition in the assay with microRNA 21 [5] lay within 40 to 100%.
Still for that read-out and setting: the result for `CN(C)[C@@H]1C(O)=C(C(N)=O)C(=O)[C@@]2(O)C(O)=C3C(=O)c4c(O)ccc(Cl)c4[C@@H](O)[C@H]3C[C@@H]12` reads 40 to 100%.
For the compound `CN(C)[C@@H]1C(O)=C(C(N)=O)C(=O)[C@@]2(O)C(O)=C3C(=O)c4c(O)cccc4[C@@](C)(O)[C@H]3C[C@@H]12` [TETRACYCLINE], the outcome in the assay with microRNA 21 [6] and in the assay with microRNA 21 [7] was inactive. The figures for the IC50 (in assay [3] (read-out: IC50); against microRNA 21 [4]) were 421 to 865 µM and 434 to 1000 µM, respectively. Also, in the assay with microRNA 21 [5], the inhibition fell in the range of 40 to 100%.
In the case of `O=c1nc(/C=C/c2ccc(O)c(O)c2)oc2ccccc12`, the figures for the IC50 result (in [3]; on microRNA 21 [4]) were “Not Active” and 692 µM, respectively.
Consider `C=C1c2cccc(O)c2C(=O)C2=C(O)[C@]3(O)C(=O)C(C(N)=O)=C(O)[C@@H](N(C)C)[C@@H]3[C@@H](O)[C@H]12` [METHACYCLINE], for which the inhibition entry in the assay on Escherichia coli, with microRNA 21 [8] and with microRNA 21 [10] was “Active” in each case. Also, the outcome in the assay on microRNA 21 [6] and in the assay on microRNA 21 [7] was inactive. For the same compound, the IC50 in assay [3] (read-out: IC50) was 97 to 749 µM; on microRNA 21 [4], 56 to 437 µM. This compound also yielded an inhibition with microRNA 21 [5] of 40 to 100%. In addition, the Kd in [9] (read-out: Kd) was determined as 17 µM; on microRNA 21 [1] (read-out: Kd) it was 9.9 µM.
As for `NC[C@H]1O[C@H](O[C@H]2[C@H](O)[C@@H](O[C@H]3O[C@H](CO)[C@@H](O)[C@H](N)[C@H]3O)[C@H](N)C[C@@H]2N)[C@H](O)[C@@H](O)[C@@H]1O` [KANAMYCIN], the inhibition entry (in [11]; in the assay on microRNA 21 [5]) was “inactive” each time. The Kd on microRNA 21 [1] (read-out: Kd) is 0.1 to 0.7 µM.
For the compound `NC[C@@H]1O[C@H](O[C@H]2[C@@H](O)[C@H](O[C@@H]3[C@@H](O)[C@H](N)C[C@H](N)[C@H]3O[C@H]3O[C@H](CN)[C@@H](O)[C@H](O)[C@H]3N)O[C@@H]2CO)[C@H](N)[C@@H](O)[C@@H]1O` [FRAMYCETIN], the inhibition entry (in assay [11]; in the assay on microRNA 21 [5]) was “inactive” throughout. At microRNA 21 [1] (read-out: Kd), the dissociation constant Kd was 0.1 to 0.7 µM.
Take `C=C1c2c(Cl)ccc(O)c2C(=O)C2=C(O)[C@]3(O)C(=O)C(C(N)=O)=C(O)[C@@H](N(C)C)[C@@H]3[C@@H](O)[C@H]12` [MECLOCYCLINE]: the outcome in the assay on microRNA 21 [6] and in the assay with microRNA 21 [7] was inactive. Moreover, the IC50 in assay [3] (read-out: IC50) lay within 80 to 240 µM; at microRNA 21 [4], 62 to 196 µM. The compound also showed an inhibition with microRNA 21 [5] of 40 to 100%. The Kd in [9] (read-out: Kd) was found to be 5.8 µM; on microRNA 21 [1] (read-out: Kd), 2.1 µM.
On to `CN(C)[C@H]1C(O)=C(C(N)=O)C(=O)[C@@]2(O)C(O)=C3C(=O)c4c(O)cccc4[C@@](C)(O)[C@H]3C[C@@H]12`, for which the inhibition in the assay with microRNA 21 [5] lay in the range of 40 to 100%.
On to `CN1c2ccccc2C(C)(C)C12C=Cc1cc(O)ccc1O2` (centres undefined), for which the figures for the IC50 entry (in assay [3]; at microRNA 21 [4]) were “Not Active” and 15 µM, respectively.
Regarding `CN(C)c1ccc(O)c2c1C[C@H]1C[C@H]3[C@H](N(C)C)C(O)=C(C(N)=O)C(=O)[C@@]3(O)C(O)=C1C2=O` [MINOCYCLINE], the IC50 is 437 to 744 µM in [3] (read-out: IC50) and 305 to 539 µM at microRNA 21 [4]. This compound also returned an inhibition with microRNA 21 [5] of 40 to 100%.
For `COc1ccc(-c2cc(-c3cc(OC)ccc3O)[nH]n2)cc1`, the results for the IC50 entry (in assay [3]; against microRNA 21 [4]) were “Not Active” and 148 µM, respectively.
Consider `CN(C)[C@@H]1C(O)=C(C(N)=O)C(=O)[C@@]2(O)C(O)=C3C(=O)c4c(O)ccc(Cl)c4[C@@](C)(O)[C@H]3C[C@@H]12` [CHLORTETRACYCLINE], for which the IC50 in assay [3] (read-out: IC50) lay within 237 to 307 µM; against microRNA 21 [4], 155 to 274 µM. This compound also had an inhibition in the assay on microRNA 21 [5] of 40 to 100%.
Turning to `CN[C@@H]1[C@H](O[C@H]2[C@H](O[C@H]3[C@H](O)[C@@H](O)[C@H](N=C(N)N)[C@@H](O)[C@@H]3N=C(N)N)O[C@@H](C)[C@]2(O)C=O)O[C@@H](CO)[C@H](O)[C@H]1O` [STREPTOMYCIN], the inhibition result (in [11]; with microRNA 21 [5]) was “inactive” throughout. Besides, the Kd on microRNA 21 [1] (read-out: Kd) was in the range of 0.1 to 0.7 µM.
With `Cc1c2c(c(O)c3c(O)cccc13)C(=O)[C@]1(O)C(=O)C(C(N)=O)=C(O)[C@@H](N(C)C)[C@@H]1C2`, the inhibition with microRNA 21 [5] lay within 40 to 100%.
With `Oc1ccc(-c2csc(Cc3c[nH]c4ccccc34)n2)cc1O`, the results for the IC50 entry (in [3]; against microRNA 21 [4]) were “Not Active” and 398 µM, respectively.
Regarding `NC(=O)C1=C(O)C[C@@H]2C[C@@H]3Cc4cccc(O)c4C(=O)C3=C(O)[C@]2(O)C1=O` [INCYCLINIDE], the inhibition entry (in [3]; in the assay with microRNA 21 [4]) was “Dose-dependent effect” each time. Besides, the figures for the IC50 (in assay [3] (read-out: IC50); on microRNA 21 [4]) were 383 to 775 µM and 358 to 469 µM, respectively. In addition, the Kd result (in [9]; in the assay with microRNA 21 [1]) was “Not Active” in each case.
Take `CN1CCN(c2ccc3[nH]c(-c4ccc5[nH]c(-c6ccc(O)cc6)nc5c4)nc3c2)CC1`: the inhibition result (in assay [11]; in the assay with microRNA 21 [5]) was “inactive” each time.
For `C[C@H]1c2cccc(O)c2C(=O)C2=C(O)[C@]3(O)C(=O)C(C(N)=O)=C(O)[C@@H](N(C)C)[C@@H]3[C@@H](O)[C@@H]21` [DOXYCYCLINE], the IC50 in assay [3] (read-out: IC50) lay in the range of 433 to 1300 µM; on microRNA 21 [4], 433 to 1410 µM. Moreover, in the assay on microRNA 21 [5], the inhibition is 40 to 100%.
